In ChEMBL document CHEMBL4229410, “Facile construction of fused benzimidazole-isoquinolinones that induce cell-cycle arrest and apoptosis in colorectal cancer cells” (Bioorg Med Chem, 2018):
pKd: −log10 of the molar value. The source made the active and inactive calls. No cut-off for these calls is given here.

What was measured:
[1] = biological target: Atypical kinase COQ8A, mitochondrial (Homo sapiens, UniProt Q8NI60); assay: Binding affinity to full length human ADCK3 (M280 to Q647 residues) expressed in bacterial expression system by KINOMEscan assay
SW-620 [2] = assay: Antiproliferative activity against human SW620 cells after 48 hrs by BrdU/DAPI staining based immunofluorescence assay; format: functional, cell-based
Method in brief: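 Cells seeded at 20,000 per well after reaching 80% confluence; exposed 48 h to 0, 25, 50, 75 μM, then 10 μM BrdU for 2 h. Paraformaldehyde fixation, 2 M HCl 30 min, 10% goat serum block, anti-BrdU primary overnight at 4 °C, secondary 120 min at room temperature, DAPI 300 nM. Fluorescence microscopy; percent BrdU-positive nuclei, mean ± SD of three independent experiments.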

[3] = biological target: T1, Proto-oncogene tyrosine-protein kinase receptor Ret (Homo sapiens, UniProt P07949); assay: Binding affinity to human RET (E713 to D1014 residues) expressed in bacterial expression system by KINOMEscan assay
T1 sequence (P07949 whole entry, the tested form may be a part): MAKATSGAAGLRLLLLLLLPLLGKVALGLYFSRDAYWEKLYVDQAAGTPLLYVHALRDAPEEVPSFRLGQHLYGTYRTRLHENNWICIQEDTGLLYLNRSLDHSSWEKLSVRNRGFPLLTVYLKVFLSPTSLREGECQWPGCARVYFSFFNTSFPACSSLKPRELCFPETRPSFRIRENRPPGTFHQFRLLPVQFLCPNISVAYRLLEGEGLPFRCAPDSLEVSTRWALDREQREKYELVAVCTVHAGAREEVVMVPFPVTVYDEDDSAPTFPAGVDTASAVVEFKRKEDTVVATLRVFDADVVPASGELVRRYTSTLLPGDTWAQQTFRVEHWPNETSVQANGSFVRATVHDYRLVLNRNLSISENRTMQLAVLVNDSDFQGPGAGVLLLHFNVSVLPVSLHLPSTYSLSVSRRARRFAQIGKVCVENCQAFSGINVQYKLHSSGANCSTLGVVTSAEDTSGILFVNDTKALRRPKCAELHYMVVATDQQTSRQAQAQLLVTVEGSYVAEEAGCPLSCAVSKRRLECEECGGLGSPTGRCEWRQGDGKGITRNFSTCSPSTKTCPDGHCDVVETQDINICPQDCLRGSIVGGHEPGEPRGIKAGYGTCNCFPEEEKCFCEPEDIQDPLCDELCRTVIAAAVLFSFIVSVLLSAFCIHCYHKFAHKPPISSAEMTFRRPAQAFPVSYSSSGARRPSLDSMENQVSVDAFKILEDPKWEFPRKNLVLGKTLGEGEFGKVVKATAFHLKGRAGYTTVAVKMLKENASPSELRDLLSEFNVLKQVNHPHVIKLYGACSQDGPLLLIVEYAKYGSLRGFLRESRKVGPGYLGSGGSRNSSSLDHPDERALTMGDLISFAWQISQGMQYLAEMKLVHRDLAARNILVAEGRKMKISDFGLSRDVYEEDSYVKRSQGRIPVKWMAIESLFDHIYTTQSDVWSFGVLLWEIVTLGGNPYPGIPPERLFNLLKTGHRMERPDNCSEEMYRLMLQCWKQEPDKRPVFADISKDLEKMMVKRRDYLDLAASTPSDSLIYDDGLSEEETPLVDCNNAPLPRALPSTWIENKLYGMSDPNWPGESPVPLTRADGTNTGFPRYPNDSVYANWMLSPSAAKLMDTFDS

HT-29 [4] = assay: Induction of apoptosis in human HT-29 cells assessed as late apoptotic cells at 25 uM after 48 hrs by Annexin-V-FITC/propidium iodide staining based flow cytometry (reference value: 4.1%); format: functional
[5] = biological target: Cyclin-dependent kinase 19 (Homo sapiens, UniProt Q9BWU1); assay: Inhibition of human CDK11 (M1 to N360 residues) expressed in bacterial expression system assessed as residual activity at 5 uM by KINOMEscan assay relative to control
SW-620 [6] = assay: Cell cycle arrest in human SW620 cells assessed as accumulation at S-phase at 50 uM after 48 hrs by propidium iodide staining based flow cytometry (reference value: 43.72%); format: functional
[7] = biological target: MAP kinase-interacting serine/threonine-protein kinase 1 (Homo sapiens, UniProt Q9BUB5); assay: Inhibition of full length human MKNK1 (M1 to L424 residues) expressed in mammalian expression system assessed as residual activity at 5 uM by KINOMEscan assay relative to control
Chain of MAP kinase-interacting serine/threonine-protein kinase 1 (Q9BUB5 whole entry, looked up, the tested form may be a part): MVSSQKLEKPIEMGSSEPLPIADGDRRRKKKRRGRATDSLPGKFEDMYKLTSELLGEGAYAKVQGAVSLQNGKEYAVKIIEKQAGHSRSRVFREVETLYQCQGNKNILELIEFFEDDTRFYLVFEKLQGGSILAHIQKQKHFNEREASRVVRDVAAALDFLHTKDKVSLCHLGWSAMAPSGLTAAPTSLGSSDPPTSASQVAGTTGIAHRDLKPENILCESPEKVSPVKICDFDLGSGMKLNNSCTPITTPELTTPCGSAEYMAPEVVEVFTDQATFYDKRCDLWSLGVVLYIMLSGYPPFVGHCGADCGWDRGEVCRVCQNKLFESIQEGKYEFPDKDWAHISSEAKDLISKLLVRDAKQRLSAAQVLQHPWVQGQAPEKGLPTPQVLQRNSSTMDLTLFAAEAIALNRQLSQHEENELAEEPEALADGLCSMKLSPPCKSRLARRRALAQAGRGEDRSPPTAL

[8] = biological target: Serine/threonine-protein kinase STK11 (Homo sapiens) (UniProt Q15831); assay: Inhibition of full length human LKB1 (M1 to Q433 residues) expressed in bacterial expression system assessed as residual activity at 5 uM by KINOMEscan assay relative to control
Chain of Serine/threonine-protein kinase STK11 (Homo sapiens) (Q15831 whole entry, the tested form may be a part): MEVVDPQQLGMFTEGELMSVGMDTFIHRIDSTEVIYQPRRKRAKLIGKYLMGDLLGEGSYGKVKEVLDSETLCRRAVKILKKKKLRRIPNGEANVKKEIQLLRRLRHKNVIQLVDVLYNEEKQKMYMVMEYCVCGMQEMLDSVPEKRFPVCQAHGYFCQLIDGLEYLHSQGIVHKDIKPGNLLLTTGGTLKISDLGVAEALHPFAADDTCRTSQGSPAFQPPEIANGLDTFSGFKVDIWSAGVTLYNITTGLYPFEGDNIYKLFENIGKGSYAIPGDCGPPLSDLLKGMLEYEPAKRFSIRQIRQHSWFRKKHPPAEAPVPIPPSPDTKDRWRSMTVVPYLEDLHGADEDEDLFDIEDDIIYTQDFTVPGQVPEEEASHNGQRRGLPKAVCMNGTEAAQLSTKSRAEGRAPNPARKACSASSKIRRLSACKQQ

Insulin receptor = Insulin receptor (Homo sapiens, UniProt P06213); assay: Binding affinity to human INSR (P997 to E1318 residues) expressed in mammalian expression system by KINOMEscan assay
Chain of Insulin receptor (P06213 28-758 limits assumed): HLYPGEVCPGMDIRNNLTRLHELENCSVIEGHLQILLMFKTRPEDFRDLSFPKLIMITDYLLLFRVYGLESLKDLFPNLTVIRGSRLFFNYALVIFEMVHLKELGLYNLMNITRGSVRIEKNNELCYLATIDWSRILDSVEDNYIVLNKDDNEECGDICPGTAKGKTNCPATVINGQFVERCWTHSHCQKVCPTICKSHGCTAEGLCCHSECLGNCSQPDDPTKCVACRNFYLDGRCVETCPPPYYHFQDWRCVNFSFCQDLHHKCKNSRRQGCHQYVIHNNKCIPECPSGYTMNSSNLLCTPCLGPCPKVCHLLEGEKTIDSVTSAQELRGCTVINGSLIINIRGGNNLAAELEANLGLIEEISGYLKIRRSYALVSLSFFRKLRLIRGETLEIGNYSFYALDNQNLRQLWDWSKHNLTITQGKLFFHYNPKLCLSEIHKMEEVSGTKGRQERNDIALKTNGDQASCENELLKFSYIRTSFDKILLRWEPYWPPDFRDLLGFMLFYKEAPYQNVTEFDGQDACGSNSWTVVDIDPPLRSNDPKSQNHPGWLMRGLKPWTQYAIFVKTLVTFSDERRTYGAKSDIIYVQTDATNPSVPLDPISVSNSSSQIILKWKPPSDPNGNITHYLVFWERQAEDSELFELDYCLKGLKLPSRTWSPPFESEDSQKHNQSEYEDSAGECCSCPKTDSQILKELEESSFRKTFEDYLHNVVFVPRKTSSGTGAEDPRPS
Chain of Insulin receptor (P06213 763-1382 limits assumed): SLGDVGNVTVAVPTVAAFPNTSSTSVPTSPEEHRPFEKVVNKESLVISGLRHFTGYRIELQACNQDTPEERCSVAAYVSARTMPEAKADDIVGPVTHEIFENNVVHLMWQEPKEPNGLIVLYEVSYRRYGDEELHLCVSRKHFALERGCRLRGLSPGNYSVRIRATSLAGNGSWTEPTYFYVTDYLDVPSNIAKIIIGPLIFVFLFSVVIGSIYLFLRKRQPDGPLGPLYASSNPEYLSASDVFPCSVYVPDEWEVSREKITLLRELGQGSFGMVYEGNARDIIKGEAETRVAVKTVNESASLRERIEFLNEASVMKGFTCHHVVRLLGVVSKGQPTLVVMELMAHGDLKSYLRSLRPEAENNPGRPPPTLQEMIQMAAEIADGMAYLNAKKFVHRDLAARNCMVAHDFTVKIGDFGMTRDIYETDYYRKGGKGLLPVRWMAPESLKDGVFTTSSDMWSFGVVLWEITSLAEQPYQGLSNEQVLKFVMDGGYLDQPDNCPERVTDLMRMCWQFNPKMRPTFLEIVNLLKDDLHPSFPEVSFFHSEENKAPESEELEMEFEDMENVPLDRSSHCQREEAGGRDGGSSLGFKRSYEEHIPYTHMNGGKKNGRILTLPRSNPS

[9] = biological target: Cyclin-dependent kinase 3 (Homo sapiens, UniProt Q00526); assay: Binding affinity to full length human CDK3 (M1 to H305 residues) expressed in bacterial expression system by KINOMEscan assay
SW-620 [10] = assay: Growth inhibition of human SW620 cells by MTT assay; format: functional
Method in brief: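 MTT viability assay: 3×10³ cells/well were pre-incubated for 24 h, then exposed to 0, 12.5, 25, 50, 100 or 200 μM for 12, 24, 48 or 72 h. MTT was added at 0.5 mg/mL final for 4 h, formazan dissolved in DMSO, and absorbance read at 570 nm. GI₅₀ was taken from growth-inhibition curves; mean ± SD of three independent experiments, each in sextuplicate.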

[11] = biological target: Cyclin-dependent kinase 9 (Homo sapiens, UniProt P50750); assay: Inhibition of full length human CDK9 (M1 to F372 residues) expressed in bacterial expression system assessed as residual activity at 5 uM by KINOMEscan assay relative to control
[12] = biological target: Macrophage colony-stimulating factor 1 receptor (Homo sapiens, UniProt P07333); assay: Inhibition of human CSF1R (I564 to S939 residues) expressed in bacterial expression system assessed as residual activity at 5 uM by KINOMEscan assay relative to control
[13] = biological target: Dual specificity tyrosine-phosphorylation-regulated kinase 1B (Homo sapiens, UniProt Q9Y463); assay: Inhibition of full length human DYRK1B (M1 to S629 residues) expressed in bacterial expression system assessed as residual activity at 5 uM by KINOMEscan assay relative to control
[14] = biological target: Serine/threonine-protein kinase PLK1 (Homo sapiens, UniProt P53350); assay: Binding affinity to human PLK1 (A33 to F325 residues) expressed in mammalian expression system by KINOMEscan assay
[15] = biological target: Serine/threonine-protein kinase mTOR (Homo sapiens) (UniProt P42345); assay: Inhibition of mTOR in human HT-29 cells assessed as reduction in 4EBP1 phosphorylation up to 75 uM after 48 hrs by Western blot analysis; format: cell-based
[16] = biological target: Platelet-derived growth factor receptor beta (Homo sapiens, UniProt P09619); assay: Binding affinity to human PDGFRB (V582 to Y1009 residues) expressed in bacterial expression system by KINOMEscan assay
Chain of Platelet-derived growth factor receptor beta (P09619 whole entry, the tested form may be a part): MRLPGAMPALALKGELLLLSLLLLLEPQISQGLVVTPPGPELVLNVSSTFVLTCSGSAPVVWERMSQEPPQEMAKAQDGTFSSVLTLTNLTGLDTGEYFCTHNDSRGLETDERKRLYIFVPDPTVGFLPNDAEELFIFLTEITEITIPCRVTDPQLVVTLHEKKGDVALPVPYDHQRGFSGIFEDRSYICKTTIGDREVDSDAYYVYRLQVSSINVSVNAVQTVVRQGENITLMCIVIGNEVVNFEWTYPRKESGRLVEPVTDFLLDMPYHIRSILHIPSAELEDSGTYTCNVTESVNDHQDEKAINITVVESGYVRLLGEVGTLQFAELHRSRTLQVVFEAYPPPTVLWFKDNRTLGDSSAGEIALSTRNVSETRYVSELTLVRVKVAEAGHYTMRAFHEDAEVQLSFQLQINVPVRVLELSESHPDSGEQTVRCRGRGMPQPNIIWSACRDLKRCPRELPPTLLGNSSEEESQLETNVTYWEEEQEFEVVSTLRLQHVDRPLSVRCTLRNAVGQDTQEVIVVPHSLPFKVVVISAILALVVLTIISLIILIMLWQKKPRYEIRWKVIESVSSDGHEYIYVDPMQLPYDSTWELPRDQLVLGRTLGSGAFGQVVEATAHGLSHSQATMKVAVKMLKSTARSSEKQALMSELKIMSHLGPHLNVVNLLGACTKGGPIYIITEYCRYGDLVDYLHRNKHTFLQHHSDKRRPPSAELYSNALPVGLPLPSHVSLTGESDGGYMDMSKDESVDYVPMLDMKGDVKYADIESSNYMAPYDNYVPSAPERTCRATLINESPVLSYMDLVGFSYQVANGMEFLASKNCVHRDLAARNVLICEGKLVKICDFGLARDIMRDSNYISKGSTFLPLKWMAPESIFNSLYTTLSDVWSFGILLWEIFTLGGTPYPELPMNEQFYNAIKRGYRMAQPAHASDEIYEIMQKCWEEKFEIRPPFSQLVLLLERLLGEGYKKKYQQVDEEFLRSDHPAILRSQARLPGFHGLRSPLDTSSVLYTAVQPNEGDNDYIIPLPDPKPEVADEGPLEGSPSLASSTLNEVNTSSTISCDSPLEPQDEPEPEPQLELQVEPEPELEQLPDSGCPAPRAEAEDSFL

[17] = biological target: T1, Proto-oncogene tyrosine-protein kinase receptor Ret; assay: Inhibition of human RET (E713 to D1014 residues) expressed in bacterial expression system assessed as residual activity at 5 uM by KINOMEscan assay relative to control
HT-29 [18] = assay: Upregulation of p53 expression in human HT-29 cells after 48 hrs by Western blot analysis; format: functional, cell-based
[19] = tested on: Mast/stem cell growth factor receptor Kit (Homo sapiens), P10721 [D816V]; assay: Inhibition of human KIT (I571 to D952 residues) D816V mutant expressed in bacterial expression system assessed as residual activity at 5 uM by KINOMEscan assay relative to control
[20] = Growth inhibition of human FHC cells after 48 hrs by MTT assay; format: cell-based
SW-620 [21] = assay: Cell cycle arrest in human SW620 cells assessed as accumulation at G1-phase at 75 uM after 48 hrs by propidium iodide staining based flow cytometry (reference value: 40.56%); format: functional
[22] = biological target: Serine/threonine-protein kinase B-raf (Homo sapiens, UniProt P15056); assay: Inhibition of human BRAF (S429 to E741 residues) expressed in mammalian expression system assessed as residual activity at 5 uM by KINOMEscan assay relative to control
[23] = biological target: Inhibitor of nuclear factor kappa-B kinase subunit beta (Homo sapiens) (UniProt O14920); assay: Inhibition of full length human IKKbeta (M1 to S756 residues) expressed in mammalian expression system assessed as residual activity at 5 uM by KINOMEscan assay relative to control
HT-29 [24] = assay: Cell cycle arrest in human HT-29 cells assessed as accumulation at G2-phase at 25 uM after 48 hrs by propidium iodide staining based flow cytometry (reference value: 15.45%); format: functional
SW-620 [25] = assay: Cell cycle arrest in human SW620 cells assessed as increase in accumulation at G2/M-phase after 48 hrs by propidium iodide staining based flow cytometry; format: functional
[26] = biological target: Serine/threonine-protein kinase PAK 4 (Homo sapiens, UniProt O96013); assay: Binding affinity to partial length human PAK4 (Q144 to R438 residues) expressed in bacterial expression system by KINOMEscan assay
Chain of Serine/threonine-protein kinase PAK 4 (O96013 whole entry, the tested form may be a part): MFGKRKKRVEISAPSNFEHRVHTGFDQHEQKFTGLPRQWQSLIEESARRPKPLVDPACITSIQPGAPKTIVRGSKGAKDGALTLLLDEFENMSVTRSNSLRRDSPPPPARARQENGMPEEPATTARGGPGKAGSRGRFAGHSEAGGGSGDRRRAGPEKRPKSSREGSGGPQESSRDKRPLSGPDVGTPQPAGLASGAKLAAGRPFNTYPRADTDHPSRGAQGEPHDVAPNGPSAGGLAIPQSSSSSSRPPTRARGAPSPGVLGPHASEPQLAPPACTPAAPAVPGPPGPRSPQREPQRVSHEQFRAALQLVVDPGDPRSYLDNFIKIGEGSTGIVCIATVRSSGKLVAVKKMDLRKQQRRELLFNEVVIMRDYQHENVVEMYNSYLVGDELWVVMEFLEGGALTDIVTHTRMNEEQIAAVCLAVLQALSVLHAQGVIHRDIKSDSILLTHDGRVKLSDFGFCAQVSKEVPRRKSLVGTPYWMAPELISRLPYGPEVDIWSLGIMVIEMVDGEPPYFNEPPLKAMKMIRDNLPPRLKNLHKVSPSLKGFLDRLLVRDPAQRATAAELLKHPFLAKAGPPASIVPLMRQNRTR

HT-29 [27] = assay: Induction of apoptosis in human HT-29 cells assessed as early apoptotic cells at 75 uM after 48 hrs by Annexin-V-FITC/propidium iodide staining based flow cytometry (reference value: 1%); format: functional

In the case of `CC(C)CN(C(=O)c1cccnc1)c1c2ccccc2c(=O)n2c1[nH]c1ccccc12`, the pKd [1] was no more than 5.30, the Activity (SW-620 [2]) was “Dose-dependent effect” and the pKd [3] was no more than 5.30. The Activity (HT-29 [4]) was 8%, the Activity [5] was 77% and the Activity (SW-620 [6]) was 32.39%. The Activity [7] was 97%, the Activity [8] was 63% and the pKd (Insulin receptor) was no more than 5.30. It also gave a pKd [9] of no more than 5.30, a GI50 (SW-620 [10]) of 23.8 µM and an Activity [11] of 87%. For the same molecule, the Activity [12] was 100%, the Activity [13] was 95% and the pKd [14] was no more than 5.30. The inhibition [15] was “Active”, the pKd [16] was no more than 5.30 and the Activity [17] was 100%. The Activity (HT-29 [18]) was “Dose-dependent effect”, the Activity [19] was 100% and the GI50 at 48 h [20] was greater than 200 µM. For the same molecule, the Activity (SW-620 [21]) was 31.67%, the Activity [22] was 82% and the Activity [23] was 93%. The Activity (HT-29 [24]) was 16.97%, the Activity (SW-620 [25]) was “Dose-dependent effect” and the pKd [26] was no more than 5.30. It also gave an Activity (HT-29 [27]) of 0.3%.
